From ChEMBL document CHEMBL3091306, “Synthesis, docking and pharmacological evaluation of novel homo- and hetero-bis 3-piperazinylpropylindole derivatives at SERT and 5-HT1A receptor” (Bioorg Med Chem, 2013)

Tests used:
[1] = biological target: T1, 5-hydroxytryptamine receptor 1A (Homo sapiens, UniProt P08908); assay: Displacement of [3H]8-OH-DPAT from human 5-HT1A receptor expressed in HEK293 cells; assay type: cell-based
T1 sequence (P08908 whole entry): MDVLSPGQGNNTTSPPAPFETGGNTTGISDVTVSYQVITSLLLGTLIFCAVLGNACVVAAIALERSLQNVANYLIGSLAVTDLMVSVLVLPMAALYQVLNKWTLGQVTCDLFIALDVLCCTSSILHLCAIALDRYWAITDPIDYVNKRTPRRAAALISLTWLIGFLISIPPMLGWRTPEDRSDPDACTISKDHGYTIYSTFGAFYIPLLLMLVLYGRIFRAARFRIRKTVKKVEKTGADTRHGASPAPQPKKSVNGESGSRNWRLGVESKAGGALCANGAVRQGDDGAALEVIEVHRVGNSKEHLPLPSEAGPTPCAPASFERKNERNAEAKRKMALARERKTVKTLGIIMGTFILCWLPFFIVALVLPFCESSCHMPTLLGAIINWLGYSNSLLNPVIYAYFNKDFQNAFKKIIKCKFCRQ

[2] = biological target: Sodium-dependent serotonin transporter (Rattus norvegicus, UniProt P31652); assay: Displacement of [3H]paroxetine from SERT in rat cortical membranes after 6 mins by liquid scintillation counting; assay type: cell membranes
Chain of Sodium-dependent serotonin transporter (P31652 whole entry): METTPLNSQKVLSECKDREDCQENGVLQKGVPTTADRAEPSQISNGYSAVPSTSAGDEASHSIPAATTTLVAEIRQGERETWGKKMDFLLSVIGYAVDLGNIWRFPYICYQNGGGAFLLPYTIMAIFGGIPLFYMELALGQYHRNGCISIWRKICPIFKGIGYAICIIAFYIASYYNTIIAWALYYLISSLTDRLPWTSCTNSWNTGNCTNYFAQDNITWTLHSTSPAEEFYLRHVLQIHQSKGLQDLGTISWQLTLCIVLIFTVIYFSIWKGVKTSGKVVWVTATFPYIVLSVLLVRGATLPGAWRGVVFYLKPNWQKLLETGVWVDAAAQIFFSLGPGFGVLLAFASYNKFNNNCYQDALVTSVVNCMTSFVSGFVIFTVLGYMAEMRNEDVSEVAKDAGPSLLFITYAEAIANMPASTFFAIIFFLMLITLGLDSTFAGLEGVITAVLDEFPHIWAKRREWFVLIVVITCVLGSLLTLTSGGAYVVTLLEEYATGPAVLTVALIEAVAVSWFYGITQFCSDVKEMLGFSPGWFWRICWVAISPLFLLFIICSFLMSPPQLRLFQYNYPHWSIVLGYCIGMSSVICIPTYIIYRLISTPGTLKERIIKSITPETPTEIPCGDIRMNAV
Method in brief: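 Rat cortical membranes (0.35 mg original wet weight) incubated with 0.2 nM [3H]paroxetine and test compound at 10^-11–10^-4 M in 50 mM Tris–HCl pH 7.7 with 150 mM NaCl, 5 mM KCl, 1.0 ml, 6 min at 25 °C; stopped by rapid filtration through polyethyleneimine-soaked GF/B filters, ice-cold buffer washes.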

Row | Compound | IC50 [1] [nM] | IC50 [2] [nM]
1 | Fc1ccc2[nH]cc(CCCN3CCN(CCCc4c[nH]c5ccccc45)CC3)c2c1 | 16 | 26
2 | Brc1ccc2[nH]cc(CCCN3CCN(CCCc4c[nH]c5ccccc45)CC3)c2c1 | 15 | 137
3 | COc1ccc2[nH]cc(CCCN3CCN(CCCc4c[nH]c5ccc(F)cc45)CC3)c2c1 | 7200 | 14
4 | c1ccc2c(CCCN3CCN(CCCc4c[nH]c5ccccc45)CC3)c[nH]c2c1 | 2700 | 37
5 | COc1ccc2[nH]cc(CCCN3CCN(CCCc4c[nH]c5ccccc45)CC3)c2c1 | 4500 | 43
6 | Fc1ccc2[nH]cc(CCCN3CCN(CCCc4c[nH]c5ccc(Br)cc45)CC3)c2c1 | 4900 | 61
7 | Brc1ccc2[nH]cc(CCCN3CCN(CCCc4c[nH]c5ccc(Br)cc45)CC3)c2c1 | 1200 | 87
8 | Fc1ccc2[nH]cc(CCCN3CCN(CCCc4c[nH]c5ccc(F)cc45)CC3)c2c1 | 5700 | 13
9 | COc1ccc2[nH]cc(CCCN3CCN(CCCc4c[nH]c5ccc(Br)cc45)CC3)c2c1 | 128 | 39
10 | COc1ccc2[nH]cc(CCCN3CCN(CCCc4c[nH]c5ccc(OC)cc45)CC3)c2c1 | 599 | 98
